Experimental findings from ChEMBL document CHEMBL1122823, “Synthesis and receptor-binding affinity of fluorotamoxifen, a possible estrogen-receptor imaging agent” (J Med Chem, 1985) are described below.

Several values for one entry are separate records, joined by “and”; a condition that tells them apart may be missing. Equal entries are not always repeated.

The target of series [1] is T1, Estrogen receptor (Rattus norvegicus) (UniProt P06211+Q62986). The experiment in a line: Uterotrophic effect in rats uterine at 0.3 ug/day dose. Type of series: functional, tissue-based. Particulars: Uterus.
The target in series [2] is T1, Estrogen receptor (Rattus norvegicus). Description: Uterotrophic effect in rats uterine at 0.03 ug/day dose. Type of series: functional, tissue-based. Conditions: Uterus.
For series [3] the target is unchanged. The experiment in a line: Percent uterotrophic effect at 0.1 ug/day dose compared to estradiol. Type of series: functional.
Series [4] has the same target. The experiment in a line: Uterotrophic effect in rats at 0.1 ug/day dose. In kind it is functional, tissue-based. Conditions: Uterus.
Series [5] shares this target. Particulars: Uterus.
Series [6] shares this target. Description: Uterotrophic effect in rats uterine at 0.01 ug/day dose. Type of series: functional, tissue-based. Conditions: Uterus.
For series [7] the target is unchanged. Conditions: Uterus. The source holds these as a separate data set.
The target is the same in series [8]. Particulars: Uterus. The source holds these as a separate data set.
The nature of series [9]: Dissociation constant was evaluated. Type of series: physicochemical. An outline of the steps:
(§1)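 Rat uterine cytosol from 19-day-old immature Sabra rats, homogenized at 0 °C in TEG buffer (pH 7.4, 10% glycerol, 0.01 M DTT) and spun to 105000g, diluted to 2 uteri/mL. […] Free ligand removed with 2.5% dextran-coated charcoal. Nonspecific binding taken with 10000-fold excess. KA = KL·A50/([L*]+KL), with free [L*] 10 nM.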

Series [10] addresses T1, Estrogen receptor (Rattus norvegicus). Description: Uterotrophic effect in rats uterine at 500 ug/day dose in the presence of 10 ug estradiol. Particulars: Uterus. Type of series: functional, tissue-based.
Series [11] has the same target. Description: Uterotrophic effect in rats uterine at 100 ug/day dose in the presence of 0.20 ug estradiol. Type of series: functional, tissue-based. Conditions: Uterus.
Series [12] has the same target. The experiment in a line: Uterotrophic effect in rats uterine at 100 ug/day dose in the presence of 10 ug estradiol. In kind it is functional, tissue-based. Particulars: Uterus.
For series [13] the target is unchanged. The experiment in a line: Percent uterotrophic effect at 500 ug/day dose compared to estradiol. Type of series: functional.
The target is the same in series [14]. Description: Uterotrophic effect in rats uterine at 1 ug/day dose in the presence of 0.08 ug estradiol. In kind it is functional, tissue-based. Particulars: Uterus.
Series [15] shares this target. The experiment in a line: Uterotrophic effect in rats uterine at 500 ug/day dose in the presence of 0.08 ug estradiol. Type of series: functional, tissue-based. Conditions: Uterus.
For series [16] the target is unchanged. Description: Uterotrophic effect in rats uterine at 500 ug/day dose. Type of series: functional, tissue-based. Particulars: Uterus.
The target is the same in series [17]. The experiment in a line: Uterotrophic effect in rats uterine at 500 ug/day dose in the presence of 0.2 ug estradiol. Type of series: functional, tissue-based. Conditions: Uterus.
Series [18] has the same target. The experiment in a line: Uterotrophic effect in rats uterine at 10 ug/day dose in the presence of 0.08 ug estradiol. In kind it is functional, tissue-based. Conditions: Uterus.
Series [19] has the same target. Description: Uterotrophic effect in rats uterine at 500 ug/day dose in the presence of 0.10 ug estradiol. In kind it is functional, tissue-based. Conditions: Uterus.
For series [20] the target is unchanged. The experiment in a line: Uterotrophic effect in rats uterine at 100 ug/day dose. Type of series: functional, tissue-based. Particulars: Uterus.
Series [21] shares this target. The experiment in a line: Uterotrophic effect in rats uterine at 100 ug/day dose in the presence of 0.05 ug hexestrol. Type of series: functional, tissue-based. Particulars: Uterus.
The target is the same in series [22].
The target is the same in series [23]. The experiment in a line: Uterotrophic effect in rats uterine at 50 ug/day dose. Particulars: Uterus. Type of series: functional, tissue-based.
The target is the same in series [24]. Description: Percent uterotrophic effect at 50 ug/day dose compared to estradiol. In kind it is functional.
Series [25] has the same target. The experiment in a line: Uterotrophic effect in rats uterine at 100 ug/day dose in the presence of 0.1 ug estradiol. In kind it is functional, tissue-based. Conditions: Uterus.
For series [26] the target is unchanged. Description: Percent uterotrophic effect at 100 ug/day dose compared to estradiol. Type of series: functional.
The target is the same in series [27]. The experiment in a line: Uterotrophic effect in rats uterine at 10 ug/day dose. Type of series: functional, tissue-based. Particulars: Uterus.
The target is the same in series [28]. The experiment in a line: Uterotrophic effect in rats uterine at 1000 ug/day dose in the presence of 0.16 ug estradiol. In kind it is functional, tissue-based. Particulars: Uterus.
The target is the same in series [29]. Description: Uterotrophic effect in rats uterine at 100 ug/day dose in the presence of 0.5 ug hexestrol. Type of series: functional, tissue-based. Particulars: Uterus.
The target is the same in series [30]. Description: Uterotrophic effect in rats uterine at 1000 ug/day dose. In kind it is functional, tissue-based. Conditions: Uterus.
The target is the same in series [31]. The experiment in a line: Uterotrophic effect in rats uterine at 10 ug/day dose in the presence of 0.16 ug estradiol. Type of series: functional, tissue-based. Particulars: Uterus.
The target is the same in series [32]. The experiment in a line: Uterotrophic effect in rats at 10 ug/day dose. Particulars: Uterus. Type of series: functional, tissue-based.
Series [33] has the same target. The experiment in a line: Percent uterotrophic effect at 10 ug/day dose compared to estradiol. In kind it is functional.
Series [34] can be described thus: Dissociation constant was evaluated. In kind it is functional. Put shortly:
as §1

Consider `CC[C@H](c1ccc(O)cc1)[C@@H](CC)c1ccc(O)cc1`, for which the Uterine weight in [1] was 94.5; in series [2], 62.6; in series [5], 90.2; in series [6], 29.3; in series [7] it was 86.8; in series [8], 97.3. The Effect in series [3] was found to be 143%. In series [4], this compound gave a Max uterine weight of 62.6 mg.

The compound `CC/C(=C(/CC)c1ccc(O)cc1)c1ccc(O)cc1` [DIETHYLSTILBESTROL] gave a KA in [9] of 400 pM.

Consider `CC/C(=C(\c1ccc(N)cc1)c1ccc(OCCN(C)C)cc1)c1ccccc1`, for which the Uterine weight in series [10] was 67.2; in series [11], 43; in series [12] it was 57.1; in series [14] it was 58.2; in series [15], 56.5; in series [5] it was 29.6. Besides, the Uterine weight in series [16] was 54; in series [17], 62; in [18] it was 54.8; in [19] it was 46; in series [20] it was 50.3; in series [8], 44. Further, in series [21], the Uterine weight was 46 and 70.3. In [13], this compound gave an Effect of 76%. The Max uterine weight in [16] is 54 mg. The compound also had an A50 in series [22] of 20 nM.

`CC/C(=C(/c1ccc(O)cc1)c1ccc(NC(C)=O)cc1)c1ccccc1` gave a Max uterine weight in [23] of 65.8 mg. The compound further showed an Effect in series [24] of 98%. This compound also returned an A50 in series [22] of 1200 nM.

On to `CC/C(=C(\c1ccc(F)cc1)c1ccc(OCCN(C)C)cc1)c1ccccc1`, for which the Uterine weight in series [25] turned out to be 74; in series [11] it was 73.8; in series [12], 80.3; in series [27], 68.9; in series [28], 76.9; in series [29], 71.2. For the same compound, the Uterine weight was found to be 85.7 in series [30], 76.4 in series [20], 72.2 in series [31] and 70.4 in [21]. In series [26], the Effect stood at 108%. Moreover, in series [20], the Max uterine weight turned out to be 76.4 mg. In series [22], this compound yielded an A50 of 5000 nM.

Take `CC/C(=C(/c1ccc(O)cc1)c1ccc(F)cc1)c1ccccc1`: the Max uterine weight in series [32] was 97 mg. The compound further returned an Effect in series [33] of 140%. In series [34], this compound had a KA of 63 nM. Moreover, the A50 in series [22] was found to be 670 nM.

The compound `CC/C(=C(\c1ccc(NC(C)=O)cc1)c1ccc(ON(C)C)cc1)c1ccccc1` registered a Max uterine weight in [23] of 41.8 mg. Also, the Effect in series [24] was 60%.
